Assays:
[1] = tested on: Bel-7402; test: Induction of apoptosis in human Bel7402 cells after 48 hrs by Annexin V/propidium iodide staining-based flow cytometric analysis; assay type: functional, cell-based
[2] = tested on: NCI-H460; test: Anticancer activity against human NCI-H460 cells by MTT assay; assay type: functional, cell-based
Procedure, shortened: (§1)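 MTT cytotoxicity run on paired parental and transporter-overexpressing lines: SW620 vs ABCB1-overexpressing SW620/AD300, and NCI-H460 vs ABCG2-overexpressing NCI-H460/MX20. IC50 is the concentration inhibiting 50% of cell growth. Concentrations tested up to 100 μM.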

[3] = tested on: Bel-7402; test: Induction of apoptosis in human Bel7402 cells assessed as necrotic cells after 48 hrs at 0.25 uM by Annexin V/propidium iodide staining-based flow cytometric analysis (reference value: 1.99%); assay type: functional
[4] = Cell cycle arrest in human Bel7402 cells assessed as cells at G1 phase at 0.125 uM after 48 hrs by propidium iodide staining-based flow cytometric analysis (reference value: 39.66%); assay type: functional; details: Bel-7402
[5] = Anticancer activity against ABCG2-overexpressing human NCI-H460/MX20 cells by MTT assay; assay type: functional, cell-based; procedure, shortened: as §1
[6] = Anticancer activity against ABCB1-overexpressing human SW620/AD300 cells by MTT assay; assay type: functional, cell-based; details: SW-620; procedure, shortened: as §1
[7] = Cytotoxicity against human L02 cells by MTT assay; assay type: cell-based
Procedure, shortened: (§2)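 Toxicity compared on human normal liver L-02 cells and human liver cancer Bel-7402 cells run side by side. Survival curves by MTT after 72 h treatment. IC50 is the concentration inhibiting 50% of cell growth.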

[8] = Cell cycle arrest in human Bel7402 cells assessed as cells at G1 phase at 0.25 uM after 48 hrs by propidium iodide staining-based flow cytometric analysis (reference value: 39.66%); assay type: functional; details: Bel-7402
[9] = Antiproliferative activity against human Bel7402 cells assessed as growth inhibition after 72 hrs by MTT assay; assay type: functional, cell-based; details: Bel-7402, 72 h
Procedure, shortened: (§3)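 MTT proliferation assay on human K562 leukaemia, MCF-7 breast adenocarcinoma, Bel-7402 hepatocellular carcinoma and MGC-803 gastric cancer cells. Drug exposure 72 h. IC50 is the concentration inhibiting 50% of cell growth. Means ± SD, n = 3.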

[10] = tested on: Bel-7402; test: Induction of apoptosis in human Bel7402 cells assessed as early apoptotic cells after 48 hrs at 0.25 uM by Annexin V/propidium iodide staining-based flow cytometric analysis (reference value: 0.64%); assay type: functional
[11] = tested on: Bel-7402; test: Induction of apoptosis in human Bel7402 cells assessed as early apoptotic cells after 48 hrs at 0.125 uM by Annexin V/propidium iodide staining-based flow cytometric analysis (reference value: 0.64%); assay type: functional
[12] = tested on: K562; test: Antiproliferative activity against human K562 cells assessed as growth inhibition after 72 hrs by MTT assay; assay type: functional, cell-based; details: K562, 72 h; procedure, shortened: as §3
[13] = Cell cycle arrest in human Bel7402 cells assessed as cells at G2 phase at 0.25 uM after 48 hrs by propidium iodide staining-based flow cytometric analysis (reference value: 19.52%); assay type: functional; details: Bel-7402
[14] = tested on: Bel-7402; test: Induction of apoptosis in human Bel7402 cells assessed as viable cells after 48 hrs at 0.125 uM by Annexin V/propidium iodide staining-based flow cytometric analysis (reference value: 92.80%); assay type: functional; details: Bel-7402, 48 h, read-out: Activity
[15] = Cell cycle arrest in human Bel7402 cells assessed as cells at S phase at 0.125 uM after 48 hrs by propidium iodide staining-based flow cytometric analysis (reference value: 40.82%); assay type: functional; details: Bel-7402
[16] = Cell cycle arrest in human Bel7402 cells assessed as cells at G1 phase at 0.5 uM after 48 hrs by propidium iodide staining-based flow cytometric analysis (reference value: 39.66%); assay type: functional; details: Bel-7402
[17] = tested on: Bel-7402; test: Induction of apoptosis in human Bel7402 cells assessed as necrotic cells after 48 hrs at 0.5 uM by Annexin V/propidium iodide staining-based flow cytometric analysis (reference value: 1.99%); assay type: functional
[18] = Cell cycle arrest in human Bel7402 cells assessed as cells at S phase at 0.5 uM after 48 hrs by propidium iodide staining-based flow cytometric analysis (reference value: 40.82%); assay type: functional; details: Bel-7402
[19] = tested on: Bel-7402; test: Induction of apoptosis in human Bel7402 cells assessed as late apoptotic cells after 48 hrs at 0.25 uM by Annexin V/propidium iodide staining-based flow cytometric analysis (reference value: 5.21%); assay type: functional
[20] = tested on: MCF7; test: Antiproliferative activity against human MCF7 cells assessed as growth inhibition after 72 hrs by MTT assay; assay type: functional, cell-based; details: MCF7, 72 h; procedure, shortened: as §3
[21] = tested on: Bel-7402; test: Induction of apoptosis in human Bel7402 cells assessed as late apoptotic cells after 48 hrs at 0.5 uM by Annexin V/propidium iodide staining-based flow cytometric analysis (reference value: 5.21%); assay type: functional
[22] = tested on: Bel-7402; test: Induction of apoptosis in human Bel7402 cells assessed as early apoptotic cells after 48 hrs at 0.5 uM by Annexin V/propidium iodide staining-based flow cytometric analysis (reference value: 0.64%); assay type: functional
[23] = Cell cycle arrest in human Bel7402 cells assessed as cells at G2 phase at 0.5 uM after 48 hrs by propidium iodide staining-based flow cytometric analysis (reference value: 19.52%); assay type: functional; details: Bel-7402
[24] = tested on: MGC-803; test: Antiproliferative activity against human MGC803 cells assessed as growth inhibition after 72 hrs by MTT assay; assay type: functional, cell-based; details: MGC-803, 72 h; procedure, shortened: as §3
[25] = tested on: Bel-7402; test: Induction of apoptosis in human Bel7402 cells assessed as viable cells after 48 hrs at 0.25 uM by Annexin V/propidium iodide staining-based flow cytometric analysis (reference value: 92.80%); assay type: functional; details: Bel-7402, 48 h, read-out: Activity
[26] = tested on: Bel-7402; test: Selectivity index, ratio of IC50 for human L02 cells to ratio of IC50 for human Bel-7402 cells; assay type: functional
Procedure, shortened: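 Selectivity index is IC50 on normal L-02 liver cells divided by IC50 on Bel-7402 tumour cells. Both IC50 values come from MTT survival curves after 72 h exposure.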

[27] = Cell cycle arrest in human Bel7402 cells assessed as cells at S phase at 0.25 uM after 48 hrs by propidium iodide staining-based flow cytometric analysis (reference value: 40.82%); assay type: functional; details: Bel-7402
[28] = tested on: SW-620; test: Anticancer activity against human SW620 cells by MTT assay; assay type: functional, cell-based; procedure, shortened: as §1
[29] = tested on: Bel-7402; test: Induction of apoptosis in human Bel7402 cells assessed as late apoptotic cells after 48 hrs at 0.125 uM by Annexin V/propidium iodide staining-based flow cytometric analysis (reference value: 5.21%); assay type: functional
[30] = Cell cycle arrest in human Bel7402 cells assessed as cells at G2 phase at 0.125 uM after 48 hrs by propidium iodide staining-based flow cytometric analysis (reference value: 19.52%); assay type: functional; details: Bel-7402
[31] = tested on: Bel-7402; test: Induction of apoptosis in human Bel7402 cells assessed as viable cells after 48 hrs at 0.5 uM by Annexin V/propidium iodide staining-based flow cytometric analysis (reference value: 92.80%); assay type: functional; details: Bel-7402, 48 h, read-out: Activity
[32] = tested on: Bel-7402; test: Induction of apoptosis in human Bel7402 cells assessed as necrotic cells after 48 hrs at 0.125 uM by Annexin V/propidium iodide staining-based flow cytometric analysis (reference value: 1.99%); assay type: functional
[33] = Anticancer activity against human Bel7402 cells assessed as growth inhibition by MTT assay; assay type: functional, cell-based; details: Bel-7402; procedure, shortened: as §2

C=C1C(=O)[C@]23[C@H](OC(=O)c4ccc(N(CCCl)CCCl)cc4)[C@H]1CC[C@H]2[C@@]12CO[C@@]3(O)[C@@H](O)[C@@H]1C(C)(C)CC[C@@H]2O
Activity [1]: Dose-dependent effect
IC50 [2]: 2.35 µM
Activity [3]: 1.23%
Activity [4]: 45.6%
IC50 [5]: 2.91 µM
IC50 [6]: 1.86 µM
IC50 [7]: 4.03 µM
Activity [8]: 45.2%
IC50 [9]: 0.5 µM
Activity [10]: 3.14%
Activity [11]: 1.11%
IC50 [12]: 1.12 µM
Activity [13]: 9.98%
viability at 0.125 µM [14]: 87.1%
Activity [15]: 41.3%
Activity [16]: 52%
Activity [17]: 1.29%
Activity [18]: 43.6%
Activity [19]: 19.85%
IC50 [20]: 0.68 µM
Activity [21]: 37.51%
Activity [22]: 10.53%
Activity [23]: 4.46%
IC50 [24]: 1.09 µM
viability at 0.25 µM [25]: 75.8%
Ratio IC50 [26]: 8.06
Activity [27]: 44.8%
IC50 [28]: 1.96 µM
Activity [29]: 10.77%
Activity [30]: 13%
viability at 0.5 µM [31]: 50.7%
Activity [32]: 2.12%
IC50 [33]: 0.5 µM

From ChEMBL document CHEMBL3352716 (ACS Med Chem Lett, 2014)
